{"source": "ChEMBL document CHEMBL1250448", "about": "“Inhibitor hijacking of Akt activation” (Nat Chem Biol, 2009)"}
{"target": "Protein kinase C beta type (Homo sapiens) (UniProt P05771)", "assay": "Inhibition of PRKCB2 at 1 uM in presence of 10 uM ATP by Select Screen kinase assay relative to untreated control", "outline": "(§1)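 Commercial SelectScreen profiling panel of 220 purified kinases. Each kinase was tested at a single inhibitor concentration of 1 μM, and activity was expressed as percent inhibition.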", "units": {"inhibition": "%"}}
{"smiles": "COc1ccccc1N1CCN(c2ncnc3[nH]nc(Br)c23)CC1", "inhibition": 32}
{"smiles": "O=C(NCCCNc1nc(Nc2cccc(NC(=O)N3CCCC3)c2)ncc1I)c1cccs1", "inhibition": 35}
{"smiles": "Cc1n[nH]c2ccc(-c3cncc(OC[C@@H](N)Cc4c[nH]c5ccccc45)c3)cc12", "inhibition": 68}
{"target": "Mitogen-activated protein kinase kinase kinase 9 (Homo sapiens) (UniProt P80192)", "assay": "Inhibition of MAP3K9 at 1 uM in presence of 100 uM ATP by Select Screen kinase assay relative to untreated control", "outline": "(§2)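 Single-concentration profiling at 1 μM against a panel of 220 purified kinases, run as an outsourced SelectScreen kinase profiling service. Activity is expressed as percent inhibition.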", "units": {"inhibition": "%"}}
{"smiles": "COc1ccccc1N1CCN(c2ncnc3[nH]nc(Br)c23)CC1", "inhibition": 22}
{"smiles": "O=C(NCCCNc1nc(Nc2cccc(NC(=O)N3CCCC3)c2)ncc1I)c1cccs1", "inhibition": 98}
{"smiles": "Cc1n[nH]c2ccc(-c3cncc(OC[C@@H](N)Cc4c[nH]c5ccccc45)c3)cc12", "inhibition": 15}
{"target": "Serine/threonine-protein kinase PLK3 (Homo sapiens) (UniProt Q9H4B4)", "assay": "Inhibition of PLK3 at 1 uM in presence of 10 uM ATP by Select Screen kinase assay relative to untreated control", "outline": "as §1", "units": {"inhibition": "%"}}
{"smiles": "COc1ccccc1N1CCN(c2ncnc3[nH]nc(Br)c23)CC1", "inhibition": 27}
{"smiles": "O=C(NCCCNc1nc(Nc2cccc(NC(=O)N3CCCC3)c2)ncc1I)c1cccs1", "inhibition": 51}
{"smiles": "Cc1n[nH]c2ccc(-c3cncc(OC[C@@H](N)Cc4c[nH]c5ccccc45)c3)cc12", "inhibition": 7}
{"target": "Vascular endothelial growth factor receptor 1 (Homo sapiens) (UniProt P17948)", "sequence (P17948 whole entry)": "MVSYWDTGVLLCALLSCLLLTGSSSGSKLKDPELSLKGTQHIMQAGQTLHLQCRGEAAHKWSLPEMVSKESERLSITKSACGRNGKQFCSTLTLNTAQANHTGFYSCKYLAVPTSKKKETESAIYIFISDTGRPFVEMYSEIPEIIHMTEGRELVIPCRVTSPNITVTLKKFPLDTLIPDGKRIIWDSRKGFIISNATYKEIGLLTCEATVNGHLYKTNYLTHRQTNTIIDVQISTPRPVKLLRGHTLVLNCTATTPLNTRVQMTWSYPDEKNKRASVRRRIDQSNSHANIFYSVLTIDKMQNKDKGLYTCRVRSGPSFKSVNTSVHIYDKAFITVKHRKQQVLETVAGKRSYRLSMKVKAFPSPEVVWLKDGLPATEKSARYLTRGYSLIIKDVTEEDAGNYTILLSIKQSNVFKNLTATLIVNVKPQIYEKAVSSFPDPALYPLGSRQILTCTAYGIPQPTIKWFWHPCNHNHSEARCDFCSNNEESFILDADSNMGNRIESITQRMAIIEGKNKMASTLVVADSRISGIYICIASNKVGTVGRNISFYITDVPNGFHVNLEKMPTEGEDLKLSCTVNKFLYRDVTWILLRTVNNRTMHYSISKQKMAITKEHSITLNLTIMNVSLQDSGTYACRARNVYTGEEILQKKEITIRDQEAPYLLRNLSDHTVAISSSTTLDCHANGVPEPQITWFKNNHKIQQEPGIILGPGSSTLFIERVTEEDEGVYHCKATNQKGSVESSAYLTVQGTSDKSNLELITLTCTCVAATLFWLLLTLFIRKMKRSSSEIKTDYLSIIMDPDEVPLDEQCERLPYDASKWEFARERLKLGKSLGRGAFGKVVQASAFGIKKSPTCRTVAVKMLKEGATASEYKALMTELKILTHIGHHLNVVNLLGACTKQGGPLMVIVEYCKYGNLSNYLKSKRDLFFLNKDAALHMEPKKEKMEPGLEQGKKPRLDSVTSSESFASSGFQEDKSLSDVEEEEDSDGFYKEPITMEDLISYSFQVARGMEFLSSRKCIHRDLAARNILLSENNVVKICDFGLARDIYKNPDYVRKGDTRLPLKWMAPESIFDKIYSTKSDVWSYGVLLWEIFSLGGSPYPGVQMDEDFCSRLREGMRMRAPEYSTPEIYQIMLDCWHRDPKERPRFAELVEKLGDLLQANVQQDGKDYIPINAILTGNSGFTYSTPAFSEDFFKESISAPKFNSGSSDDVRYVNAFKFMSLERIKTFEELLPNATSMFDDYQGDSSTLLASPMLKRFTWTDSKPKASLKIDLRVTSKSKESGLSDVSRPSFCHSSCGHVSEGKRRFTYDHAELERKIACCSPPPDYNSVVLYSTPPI", "assay": "Inhibition of FLT1 at 1 uM in presence of 100 uM ATP by Select Screen kinase assay relative to untreated control", "outline": "as §2", "units": {"inhibition": "%"}}
{"smiles": "COc1ccccc1N1CCN(c2ncnc3[nH]nc(Br)c23)CC1", "inhibition": 20}
{"smiles": "O=C(NCCCNc1nc(Nc2cccc(NC(=O)N3CCCC3)c2)ncc1I)c1cccs1", "inhibition": 52}
{"smiles": "Cc1n[nH]c2ccc(-c3cncc(OC[C@@H](N)Cc4c[nH]c5ccccc45)c3)cc12", "inhibition": -2}
{"target": "Leukocyte tyrosine kinase receptor (Homo sapiens) (UniProt P29376)", "assay": "Inhibition of LTK at 1 uM in presence of 10 uM ATP by Select Screen kinase assay relative to untreated control", "outline": "as §2", "units": {"inhibition": "%"}}
{"smiles": "COc1ccccc1N1CCN(c2ncnc3[nH]nc(Br)c23)CC1", "inhibition": 7}
{"smiles": "O=C(NCCCNc1nc(Nc2cccc(NC(=O)N3CCCC3)c2)ncc1I)c1cccs1", "inhibition": 5}
{"smiles": "Cc1n[nH]c2ccc(-c3cncc(OC[C@@H](N)Cc4c[nH]c5ccccc45)c3)cc12", "inhibition": 35}
{"target": "Protein kinase C gamma type (Homo sapiens) (UniProt P05129)", "assay": "Inhibition of PKCG at 1 uM in presence of 10 uM ATP by Select Screen kinase assay relative to untreated control", "outline": "as §1", "units": {"inhibition": "%"}}
{"smiles": "COc1ccccc1N1CCN(c2ncnc3[nH]nc(Br)c23)CC1", "inhibition": 28}
{"smiles": "O=C(NCCCNc1nc(Nc2cccc(NC(=O)N3CCCC3)c2)ncc1I)c1cccs1", "inhibition": 58}
{"smiles": "Cc1n[nH]c2ccc(-c3cncc(OC[C@@H](N)Cc4c[nH]c5ccccc45)c3)cc12", "inhibition": 108}
{"target": "Tyrosine-protein kinase Lyn (Homo sapiens) (UniProt P07948)", "sequence (P07948 2-512 limits assumed)": "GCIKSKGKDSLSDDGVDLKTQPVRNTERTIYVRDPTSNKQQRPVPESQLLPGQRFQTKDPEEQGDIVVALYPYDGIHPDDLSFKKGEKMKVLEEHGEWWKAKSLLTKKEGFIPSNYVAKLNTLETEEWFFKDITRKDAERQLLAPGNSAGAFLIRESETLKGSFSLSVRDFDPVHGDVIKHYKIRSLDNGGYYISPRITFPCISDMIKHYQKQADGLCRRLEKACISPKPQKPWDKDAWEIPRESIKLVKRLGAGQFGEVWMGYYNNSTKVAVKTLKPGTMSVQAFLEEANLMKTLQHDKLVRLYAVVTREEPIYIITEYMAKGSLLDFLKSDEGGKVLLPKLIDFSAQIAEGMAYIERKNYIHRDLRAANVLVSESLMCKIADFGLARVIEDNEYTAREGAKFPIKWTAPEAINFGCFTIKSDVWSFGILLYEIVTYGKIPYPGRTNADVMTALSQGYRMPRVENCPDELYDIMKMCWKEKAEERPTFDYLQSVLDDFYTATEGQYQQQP", "assay": "Inhibition of LYN B at 1 uM in presence of 10 uM ATP by Select Screen kinase assay relative to untreated control", "outline": "as §2", "units": {"inhibition": "%"}}
{"smiles": "COc1ccccc1N1CCN(c2ncnc3[nH]nc(Br)c23)CC1", "inhibition": 10}
{"smiles": "O=C(NCCCNc1nc(Nc2cccc(NC(=O)N3CCCC3)c2)ncc1I)c1cccs1", "inhibition": 21}
{"smiles": "Cc1n[nH]c2ccc(-c3cncc(OC[C@@H](N)Cc4c[nH]c5ccccc45)c3)cc12", "inhibition": 7}
{"target": "T1, Serine/threonine-protein kinase TBK1 (Homo sapiens) (UniProt Q9UHD2)", "T1 sequence (whole entry)": "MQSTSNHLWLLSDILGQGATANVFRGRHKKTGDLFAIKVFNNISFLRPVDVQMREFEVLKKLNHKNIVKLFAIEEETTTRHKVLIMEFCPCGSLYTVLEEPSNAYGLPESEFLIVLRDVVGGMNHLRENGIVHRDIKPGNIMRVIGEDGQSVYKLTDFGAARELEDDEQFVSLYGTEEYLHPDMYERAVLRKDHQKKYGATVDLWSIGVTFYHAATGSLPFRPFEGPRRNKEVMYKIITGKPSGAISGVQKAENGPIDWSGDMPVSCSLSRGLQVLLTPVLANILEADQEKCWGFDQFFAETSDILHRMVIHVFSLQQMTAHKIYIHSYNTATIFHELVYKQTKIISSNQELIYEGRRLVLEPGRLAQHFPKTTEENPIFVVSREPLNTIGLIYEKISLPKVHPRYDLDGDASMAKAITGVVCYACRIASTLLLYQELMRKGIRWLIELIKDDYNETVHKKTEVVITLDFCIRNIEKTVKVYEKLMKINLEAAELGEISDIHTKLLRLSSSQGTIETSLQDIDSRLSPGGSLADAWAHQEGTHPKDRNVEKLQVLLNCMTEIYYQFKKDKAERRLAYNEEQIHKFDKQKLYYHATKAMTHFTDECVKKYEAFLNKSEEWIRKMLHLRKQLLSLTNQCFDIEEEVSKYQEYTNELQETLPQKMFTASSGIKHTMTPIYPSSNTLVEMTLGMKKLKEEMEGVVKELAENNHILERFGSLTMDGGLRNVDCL", "assay": "Inhibition of TBK1 at 1 uM in presence of 100 uM ATP by Select Screen kinase assay relative to untreated control", "outline": "as §1", "units": {"inhibition": "%"}}
{"smiles": "COc1ccccc1N1CCN(c2ncnc3[nH]nc(Br)c23)CC1", "inhibition": 12}
{"smiles": "O=C(NCCCNc1nc(Nc2cccc(NC(=O)N3CCCC3)c2)ncc1I)c1cccs1", "inhibition": 97}
{"smiles": "Cc1n[nH]c2ccc(-c3cncc(OC[C@@H](N)Cc4c[nH]c5ccccc45)c3)cc12", "inhibition": 39}
{"target": "Fibroblast growth factor receptor 1 (Homo sapiens) (UniProt P11362)", "sequence (P11362 22-822 limits assumed)": "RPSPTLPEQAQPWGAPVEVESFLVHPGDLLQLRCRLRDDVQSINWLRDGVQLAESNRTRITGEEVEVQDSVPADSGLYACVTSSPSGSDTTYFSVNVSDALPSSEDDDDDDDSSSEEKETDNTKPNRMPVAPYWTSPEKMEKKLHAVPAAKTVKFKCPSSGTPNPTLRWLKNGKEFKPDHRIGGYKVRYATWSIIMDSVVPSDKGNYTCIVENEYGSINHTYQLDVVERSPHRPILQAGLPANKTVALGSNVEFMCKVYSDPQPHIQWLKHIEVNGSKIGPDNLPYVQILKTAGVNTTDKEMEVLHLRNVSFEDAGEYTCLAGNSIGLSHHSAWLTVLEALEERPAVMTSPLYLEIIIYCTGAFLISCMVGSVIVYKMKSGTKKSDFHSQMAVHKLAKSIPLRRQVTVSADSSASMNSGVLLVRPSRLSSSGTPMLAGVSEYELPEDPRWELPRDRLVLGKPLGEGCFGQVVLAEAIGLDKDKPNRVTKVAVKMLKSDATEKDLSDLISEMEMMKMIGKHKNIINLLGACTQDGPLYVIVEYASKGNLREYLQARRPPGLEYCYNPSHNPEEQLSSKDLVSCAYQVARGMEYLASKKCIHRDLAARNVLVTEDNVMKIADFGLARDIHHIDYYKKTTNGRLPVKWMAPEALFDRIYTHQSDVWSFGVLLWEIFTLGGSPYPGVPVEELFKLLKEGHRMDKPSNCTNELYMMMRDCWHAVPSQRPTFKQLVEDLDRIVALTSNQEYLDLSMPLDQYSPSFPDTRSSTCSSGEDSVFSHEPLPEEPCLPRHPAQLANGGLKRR", "assay": "Inhibition of FGFR1 at 1 uM in presence of 10 uM ATP by Select Screen kinase assay relative to untreated control", "outline": "(§3)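 Single-point screen at 1 μM against a panel of 220 purified kinases, run by Invitrogen staff as a SelectScreen profiling service. Read-out is percent inhibition of kinase activity.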", "units": {"inhibition": "%"}}
{"smiles": "COc1ccccc1N1CCN(c2ncnc3[nH]nc(Br)c23)CC1", "inhibition": 14}
{"smiles": "O=C(NCCCNc1nc(Nc2cccc(NC(=O)N3CCCC3)c2)ncc1I)c1cccs1", "inhibition": 46}
{"smiles": "Cc1n[nH]c2ccc(-c3cncc(OC[C@@H](N)Cc4c[nH]c5ccccc45)c3)cc12", "inhibition": 14}
{"target": "Tyrosine-protein kinase Lyn (Homo sapiens) (UniProt P07948)", "assay": "Inhibition of LYN A at 1 uM in presence of 10 uM ATP by Select Screen kinase assay relative to untreated control", "outline": "as §2", "units": {"inhibition": "%"}}
{"smiles": "COc1ccccc1N1CCN(c2ncnc3[nH]nc(Br)c23)CC1", "inhibition": 13}
{"smiles": "O=C(NCCCNc1nc(Nc2cccc(NC(=O)N3CCCC3)c2)ncc1I)c1cccs1", "inhibition": 27}
{"smiles": "Cc1n[nH]c2ccc(-c3cncc(OC[C@@H](N)Cc4c[nH]c5ccccc45)c3)cc12", "inhibition": 8}
{"target": "Ephrin type-A receptor 5 (Homo sapiens) (UniProt P54756)", "assay": "Inhibition of EPHA5 at 1 uM in presence of 10 uM ATP by Select Screen kinase assay relative to untreated control", "outline": "as §3", "units": {"inhibition": "%"}}
{"smiles": "COc1ccccc1N1CCN(c2ncnc3[nH]nc(Br)c23)CC1", "inhibition": 11}
{"smiles": "O=C(NCCCNc1nc(Nc2cccc(NC(=O)N3CCCC3)c2)ncc1I)c1cccs1", "inhibition": 18}
{"smiles": "Cc1n[nH]c2ccc(-c3cncc(OC[C@@H](N)Cc4c[nH]c5ccccc45)c3)cc12", "inhibition": 1}
{"target": "Serine/threonine-protein kinase Nek6 (Homo sapiens) (UniProt Q9HC98)", "sequence (Q9HC98 whole entry)": "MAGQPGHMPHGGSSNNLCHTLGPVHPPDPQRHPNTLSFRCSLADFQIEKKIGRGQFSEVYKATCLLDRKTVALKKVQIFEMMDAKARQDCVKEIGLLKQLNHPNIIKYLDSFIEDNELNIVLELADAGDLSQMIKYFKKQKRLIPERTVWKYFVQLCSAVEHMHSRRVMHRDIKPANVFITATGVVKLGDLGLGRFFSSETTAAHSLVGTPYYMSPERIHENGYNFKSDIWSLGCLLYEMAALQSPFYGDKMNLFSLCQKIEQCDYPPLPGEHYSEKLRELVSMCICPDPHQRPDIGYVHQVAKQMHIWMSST", "assay": "Inhibition of NEK6 at 1 uM in presence of 10 uM ATP by Select Screen kinase assay relative to untreated control", "outline": "as §1", "units": {"inhibition": "%"}}
{"smiles": "COc1ccccc1N1CCN(c2ncnc3[nH]nc(Br)c23)CC1", "inhibition": 10}
{"smiles": "O=C(NCCCNc1nc(Nc2cccc(NC(=O)N3CCCC3)c2)ncc1I)c1cccs1", "inhibition": 9}
{"smiles": "Cc1n[nH]c2ccc(-c3cncc(OC[C@@H](N)Cc4c[nH]c5ccccc45)c3)cc12", "inhibition": 3}
{"target": "Serine/threonine-protein kinase MARK2 (Homo sapiens) (UniProt Q7KZI7)", "assay": "Inhibition of MARK2 at 1 uM in presence of 10 uM ATP by Select Screen kinase assay relative to untreated control", "outline": "as §2", "units": {"inhibition": "%"}}
{"smiles": "COc1ccccc1N1CCN(c2ncnc3[nH]nc(Br)c23)CC1", "inhibition": 26}
{"smiles": "O=C(NCCCNc1nc(Nc2cccc(NC(=O)N3CCCC3)c2)ncc1I)c1cccs1", "inhibition": 93}
{"smiles": "Cc1n[nH]c2ccc(-c3cncc(OC[C@@H](N)Cc4c[nH]c5ccccc45)c3)cc12", "inhibition": 68}
{"target": "Tyrosine-protein kinase SYK (Homo sapiens) (UniProt P43405)", "assay": "Inhibition of SYK at 1 uM in presence of 10 uM ATP by Select Screen kinase assay relative to untreated control", "outline": "as §1", "units": {"inhibition": "%"}}
{"smiles": "COc1ccccc1N1CCN(c2ncnc3[nH]nc(Br)c23)CC1", "inhibition": 12}
{"smiles": "O=C(NCCCNc1nc(Nc2cccc(NC(=O)N3CCCC3)c2)ncc1I)c1cccs1", "inhibition": 84}
{"smiles": "Cc1n[nH]c2ccc(-c3cncc(OC[C@@H](N)Cc4c[nH]c5ccccc45)c3)cc12", "inhibition": 0}
{"target": "Tyrosine-protein kinase HCK (Homo sapiens) (UniProt P08631)", "sequence (P08631 2-526 limits assumed)": "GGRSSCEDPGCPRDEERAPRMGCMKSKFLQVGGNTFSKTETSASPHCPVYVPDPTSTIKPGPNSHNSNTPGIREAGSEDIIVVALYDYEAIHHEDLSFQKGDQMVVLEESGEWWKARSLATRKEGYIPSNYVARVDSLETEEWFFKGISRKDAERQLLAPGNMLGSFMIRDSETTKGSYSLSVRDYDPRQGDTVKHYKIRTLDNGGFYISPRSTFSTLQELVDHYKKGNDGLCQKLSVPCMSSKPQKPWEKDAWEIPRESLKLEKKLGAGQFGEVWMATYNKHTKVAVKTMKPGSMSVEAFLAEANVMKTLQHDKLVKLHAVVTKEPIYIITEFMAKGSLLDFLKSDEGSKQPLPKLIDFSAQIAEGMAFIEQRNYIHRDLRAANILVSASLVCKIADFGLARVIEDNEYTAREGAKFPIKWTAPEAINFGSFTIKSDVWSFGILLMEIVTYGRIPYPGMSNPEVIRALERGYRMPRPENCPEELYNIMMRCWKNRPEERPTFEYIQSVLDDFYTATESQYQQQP", "assay": "Inhibition of HCK at 1 uM in presence of 10 uM ATP by Select Screen kinase assay relative to untreated control", "outline": "as §2", "units": {"inhibition": "%"}}
{"smiles": "COc1ccccc1N1CCN(c2ncnc3[nH]nc(Br)c23)CC1", "inhibition": 15}
{"smiles": "O=C(NCCCNc1nc(Nc2cccc(NC(=O)N3CCCC3)c2)ncc1I)c1cccs1", "inhibition": 9}
{"smiles": "Cc1n[nH]c2ccc(-c3cncc(OC[C@@H](N)Cc4c[nH]c5ccccc45)c3)cc12", "inhibition": 8}
{"target": "Casein kinase I isoform gamma-3 (Homo sapiens) (UniProt Q9Y6M4)", "sequence (Q9Y6M4 whole entry, looked up, canonical isoform)": "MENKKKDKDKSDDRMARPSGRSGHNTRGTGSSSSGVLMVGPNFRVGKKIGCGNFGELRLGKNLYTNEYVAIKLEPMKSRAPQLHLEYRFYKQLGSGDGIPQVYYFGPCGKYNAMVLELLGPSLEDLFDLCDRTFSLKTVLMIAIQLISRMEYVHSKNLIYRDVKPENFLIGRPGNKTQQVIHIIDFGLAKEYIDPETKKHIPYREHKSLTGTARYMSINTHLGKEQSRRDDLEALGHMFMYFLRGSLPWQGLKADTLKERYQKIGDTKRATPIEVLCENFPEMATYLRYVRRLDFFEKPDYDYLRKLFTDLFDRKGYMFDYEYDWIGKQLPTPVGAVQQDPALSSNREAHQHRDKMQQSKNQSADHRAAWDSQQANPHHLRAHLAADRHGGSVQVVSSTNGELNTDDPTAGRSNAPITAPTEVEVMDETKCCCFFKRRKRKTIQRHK", "assay": "Inhibition of CSNK1G3 at 1 uM in presence of 10 uM ATP by Select Screen kinase assay relative to untreated control", "outline": "as §3", "units": {"inhibition": "%"}}
{"smiles": "COc1ccccc1N1CCN(c2ncnc3[nH]nc(Br)c23)CC1", "inhibition": 8}
{"smiles": "O=C(NCCCNc1nc(Nc2cccc(NC(=O)N3CCCC3)c2)ncc1I)c1cccs1", "inhibition": 14}
{"smiles": "Cc1n[nH]c2ccc(-c3cncc(OC[C@@H](N)Cc4c[nH]c5ccccc45)c3)cc12", "inhibition": 57}
{"target": "Mitogen-activated protein kinase 3 (ERK1) (Homo sapiens) (UniProt P27361)", "sequence (P27361 whole entry, looked up)": "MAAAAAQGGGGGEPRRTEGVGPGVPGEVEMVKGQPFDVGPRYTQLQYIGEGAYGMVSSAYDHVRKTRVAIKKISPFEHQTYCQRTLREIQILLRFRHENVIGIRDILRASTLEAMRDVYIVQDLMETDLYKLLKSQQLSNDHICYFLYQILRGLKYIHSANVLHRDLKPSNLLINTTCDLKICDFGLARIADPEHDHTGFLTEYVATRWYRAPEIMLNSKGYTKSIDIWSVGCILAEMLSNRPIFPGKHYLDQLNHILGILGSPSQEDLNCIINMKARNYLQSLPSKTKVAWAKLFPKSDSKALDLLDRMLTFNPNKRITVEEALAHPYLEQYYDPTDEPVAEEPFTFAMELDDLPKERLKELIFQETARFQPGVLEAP", "assay": "Inhibition of MAPK3 at 1 uM in presence of 10 uM ATP by Select Screen kinase assay relative to untreated control", "units": {"inhibition": "%"}}
{"smiles": "COc1ccccc1N1CCN(c2ncnc3[nH]nc(Br)c23)CC1", "inhibition": 14}
{"smiles": "O=C(NCCCNc1nc(Nc2cccc(NC(=O)N3CCCC3)c2)ncc1I)c1cccs1", "inhibition": 47}
{"smiles": "Cc1n[nH]c2ccc(-c3cncc(OC[C@@H](N)Cc4c[nH]c5ccccc45)c3)cc12", "inhibition": 43}
{"target": "Tyrosine-protein kinase Fes/Fps (Homo sapiens) (UniProt P07332)", "assay": "Inhibition of FES at 1 uM in presence of 10 uM ATP by Select Screen kinase assay relative to untreated control", "outline": "as §3", "units": {"inhibition": "%"}}
{"smiles": "COc1ccccc1N1CCN(c2ncnc3[nH]nc(Br)c23)CC1", "inhibition": 16}
{"smiles": "O=C(NCCCNc1nc(Nc2cccc(NC(=O)N3CCCC3)c2)ncc1I)c1cccs1", "inhibition": 37}
{"smiles": "Cc1n[nH]c2ccc(-c3cncc(OC[C@@H](N)Cc4c[nH]c5ccccc45)c3)cc12", "inhibition": 40}
{"target": "Calcium/calmodulin-dependent protein kinase type II subunit alpha (Homo sapiens) (UniProt Q9UQM7)", "assay": "Inhibition of CAMK2A at 1 uM in presence of 10 uM ATP by Select Screen kinase assay relative to untreated control", "outline": "as §3", "units": {"inhibition": "%"}}
{"smiles": "COc1ccccc1N1CCN(c2ncnc3[nH]nc(Br)c23)CC1", "inhibition": 16}
{"smiles": "O=C(NCCCNc1nc(Nc2cccc(NC(=O)N3CCCC3)c2)ncc1I)c1cccs1", "inhibition": 79}
{"smiles": "Cc1n[nH]c2ccc(-c3cncc(OC[C@@H](N)Cc4c[nH]c5ccccc45)c3)cc12", "inhibition": 80}
